Source: ChEMBL document CHEMBL4808168, “The Discovery of Two Novel Classes of 5,5-Bicyclic Nucleoside-Derived PRMT5 Inhibitors for the Treatment of Cancer” (J Med Chem, 2021)
Converted amounts (≈) assume the structure as drawn.

Columns and labels:
[1] = Plasma clearance in rat; format: ADME
[2] = Solubility of the compound in […] at pH 2 at 200 uM incubated for 24 hrs by UV-vis detection based HPLC analysis; format: physicochemical
Summary of the method: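 10 mM DMSO stock added to 10 mM potassium phosphate buffer at pH 2 or pH 7, or FaSSIF pH 6.5, to 200 μM total; 24 h equilibration, filtration, then reverse-phase HPLC with UV–vis detection.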

[3] = MRT in rat; format: ADME; details: in vivo
[4] = Unbound volume of distribution in rat; format: ADME; details: in vivo
[5] = Unbound clearance in rat; format: ADME; details: in vivo
Z-138 = assay: Antiproliferative activity against human Z138 cells incubated for 10 days by cell titer-glo assay; format: functional, cell-based; details: Z-138, 240 h
[6] = Solubility of the compound in FaSSIF at pH 7 at 200 uM incubated for 24 hrs by UV-vis detection based HPLC analysis; format: physicochemical
[7] = Oral bioavailability in rat; format: ADME, organism-based; details: in vivo
[8] = target: Protein arginine N-methyltransferase 5 (Homo sapiens, UniProt O14744); assay: Inhibition of PRMT5 (unknown origin) assessed as inhibition of symmetric dimethylation of arginine incubated for 3 days by fluorescence based cellular target engagement assay
Summary of the method: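 MCF-7 cells (4000/well, collagen-coated plates) in EMEM with 0.01 mg/mL insulin and 10% FBS; 10-point 1:3 titration from 10,000 nM; 3 days at 37 °C/5% CO2; fixed, permeabilized, anti-SDMA antibody, then Alexa488 anti-rabbit IgG plus Hoechst; nuclear fluorescence by high-content imaging versus DMSO; EC50 by four-parameter robust fit.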

Chain of Protein arginine N-methyltransferase 5 (O14744 whole entry): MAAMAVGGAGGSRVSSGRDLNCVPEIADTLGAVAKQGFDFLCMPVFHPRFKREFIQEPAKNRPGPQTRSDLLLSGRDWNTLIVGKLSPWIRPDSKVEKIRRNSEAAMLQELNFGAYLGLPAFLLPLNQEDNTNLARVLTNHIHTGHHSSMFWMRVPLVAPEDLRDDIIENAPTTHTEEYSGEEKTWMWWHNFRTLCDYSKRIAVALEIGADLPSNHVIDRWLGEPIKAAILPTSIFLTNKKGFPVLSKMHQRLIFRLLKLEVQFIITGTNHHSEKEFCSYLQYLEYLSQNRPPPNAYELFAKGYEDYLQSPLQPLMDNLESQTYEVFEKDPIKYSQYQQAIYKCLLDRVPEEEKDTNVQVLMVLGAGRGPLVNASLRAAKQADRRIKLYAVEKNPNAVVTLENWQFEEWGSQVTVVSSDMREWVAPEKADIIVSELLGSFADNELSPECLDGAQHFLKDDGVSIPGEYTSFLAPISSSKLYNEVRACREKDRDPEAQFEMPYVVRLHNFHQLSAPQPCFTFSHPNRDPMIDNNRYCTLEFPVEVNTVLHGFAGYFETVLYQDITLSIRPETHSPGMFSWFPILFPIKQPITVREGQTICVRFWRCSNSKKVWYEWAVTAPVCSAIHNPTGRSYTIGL

CNc1ncnc2c1ccn2[C@@H]1O[C@@H]2[C@@H](Oc3ccc4cc(Br)c(N)nc4c3)CC[C@]2(O)[C@H]1O
clearance [1]: 12 mL/min/kg
solubility at 24 h, 200 µM [2]: 163 µM (≈ 86 µg/mL)
MRT [3]: 1.2 h
Vdu [4]: 222 L/kg
CL free [5]: 3143 mL/min/kg
EC50 (Z-138): 23 nM
solubility at 24 h, 200 µM [6]: 14 µM (≈ 7.38 µg/mL)
bioavailability [7]: 68%
EC50 [8]: 5.3 nM

Nc1nc2cc(C[C@@H]3CC[C@@]4(O)[C@@H]3O[C@@H](n3ccc5c(N)ncnc53)[C@@H]4O)ccc2cc1Cl
clearance [1]: 46 mL/min/kg
solubility at 24 h, 200 µM [2]: 159 µM (≈ 74.2 µg/mL)
MRT [3]: 1.3 h
Vdu [4]: 79 L/kg
CL free [5]: 1045 mL/min/kg
EC50 (Z-138): 3.2 nM
solubility at 24 h, 200 µM [6]: 60 µM (≈ 28 µg/mL)
bioavailability [7]: 8%
EC50 [8]: 1.2 nM

Nc1nc2cc(C[C@@H]3CC[C@@]4(O)[C@@H]3C[C@@H](n3cc(F)c5c(N)ncnc53)[C@@H]4O)ccc2cc1F
clearance [1]: 25 mL/min/kg
solubility at 24 h, 200 µM [2]: 164 µM (≈ 76.5 µg/mL)
MRT [3]: 1.3 h
Vdu [4]: 29 L/kg
CL free [5]: 1476 mL/min/kg
EC50 (Z-138): 2.3 nM
solubility at 24 h, 200 µM [6]: 121 µM (≈ 56.4 µg/mL)
bioavailability [7]: 19%
EC50 [8]: 0.74 nM

CNc1ncnc2c1ccn2[C@@H]1O[C@@H]2[C@H](Cc3ccc4cc(Br)c(N)nc4c3)CC[C@]2(O)[C@H]1O
clearance [1]: 31 mL/min/kg
MRT [3]: 1 h
Vdu [4]: 52 L/kg
CL free [5]: 900 mL/min/kg
EC50 (Z-138): 16 nM
bioavailability [7]: 20%
EC50 [8]: 9.9 nM

Nc1nc2cc(O[C@H]3CC[C@@]4(O)[C@@H]3O[C@@H](n3ccc5c(N)ncnc53)[C@@H]4O)ccc2cc1Br
clearance [1]: 49 mL/min/kg
solubility at 24 h, 200 µM [2]: 128 µM (≈ 65.7 µg/mL)
MRT [3]: 1.8 h
Vdu [4]: 28 L/kg
CL free [5]: 349 mL/min/kg
EC50 (Z-138): 3.7 nM
solubility at 24 h, 200 µM [6]: < 1 µM
bioavailability [7]: 10%
EC50 [8]: 1.2 nM

Cc1ncnc2c1ccn2[C@@H]1C[C@@H]2[C@H](Cc3ccc4cc(Cl)c(N)nc4c3)CC[C@]2(O)[C@H]1O
clearance [1]: 21 mL/min/kg
solubility at 24 h, 200 µM [2]: 184 µM (≈ 85.4 µg/mL)
MRT [3]: 1.7 h
Vdu [4]: 83 L/kg
CL free [5]: 424 mL/min/kg
EC50 (Z-138): 2.2 nM
solubility at 24 h, 200 µM [6]: 22 µM (≈ 10.2 µg/mL)
bioavailability [7]: 64%
EC50 [8]: 0.87 nM

Nc1nc2cc(C[C@@H]3CC[C@@]4(O)[C@@H]3O[C@@H](n3ccc5c(C6CC6)ncnc53)[C@@H]4O)ccc2cc1Br
EC50 (Z-138): 67 nM
EC50 [8]: 5.3 nM

Cc1nc(N)c2ccn([C@@H]3C[C@@H]4[C@H](Cc5ccc6cc(F)c(N)nc6c5)CC[C@]4(O)[C@H]3O)c2n1
clearance [1]: 9 mL/min/kg
solubility at 24 h, 200 µM [2]: 149 µM (≈ 68.9 µg/mL)
MRT [3]: 3.2 h
Vdu [4]: 150 L/kg
CL free [5]: 789 mL/min/kg
EC50 (Z-138): 4.1 nM
solubility at 24 h, 200 µM [6]: 123 µM (≈ 56.9 µg/mL)
bioavailability [7]: 17%
EC50 [8]: 1.5 nM

Nc1nc2cc(C[C@@H]3CC[C@@]4(O)[C@@H]3C[C@@H](n3ccc5c(N)ncnc53)[C@@H]4O)ccc2cc1Br
clearance [1]: 15 mL/min/kg
solubility at 24 h, 200 µM [2]: 147 µM (≈ 74.9 µg/mL)
MRT [3]: 1.6 h
Vdu [4]: 136 L/kg
CL free [5]: 1559 mL/min/kg
EC50 (Z-138): 6.9 nM
solubility at 24 h, 200 µM [6]: 20 µM (≈ 10.2 µg/mL)
bioavailability [7]: 10%
EC50 [8]: 2.9 nM

Cc1ncnc2c1ccn2[C@@H]1O[C@@H]2[C@@H](Cc3ccc4cc(Cl)c(N)nc4c3)CC[C@]2(O)[C@H]1O
EC50 (Z-138): 26 nM
EC50 [8]: 21 nM

Cc1ncnc2c1ccn2[C@@H]1O[C@@H]2[C@H](Cc3ccc4ccc(N)nc4c3)CC[C@]2(O)[C@H]1O
clearance [1]: 101 mL/min/kg
solubility at 24 h, 200 µM [2]: 181 µM (≈ 78.1 µg/mL)
MRT [3]: 1.7 h
Vdu [4]: 68 L/kg
CL free [5]: 648 mL/min/kg
EC50 (Z-138): < 0.5 nM
solubility at 24 h, 200 µM [6]: 164 µM (≈ 70.8 µg/mL)
EC50 [8]: 9.9 nM

Nc1nc2cc(C[C@@H]3CC[C@@]4(O)[C@@H]3O[C@@H](n3cc(F)c5c(N)ncnc53)[C@@H]4O)ccc2cc1F
clearance [1]: 60 mL/min/kg
solubility at 24 h, 200 µM [2]: 158 µM (≈ 74 µg/mL)
MRT [3]: 1 h
Vdu [4]: 34 L/kg
CL free [5]: 541 mL/min/kg
EC50 (Z-138): 5.6 nM
solubility at 24 h, 200 µM [6]: 114 µM (≈ 53.4 µg/mL)
bioavailability [7]: 24%
EC50 [8]: 4.6 nM

Nc1nc2cc(O[C@@H]3CC[C@@]4(O)[C@@H]3O[C@@H](n3ccc5c(N)ncnc53)[C@@H]4O)ccc2cc1Br
EC50 (Z-138): > 10 nM
EC50 [8]: > 10 nM

Nc1nc2cc(O[C@H]3CC[C@@]4(O)[C@@H]3O[C@@H](n3ccc5c(N)ncnc53)[C@@H]4O)ccc2cc1F
clearance [1]: 49 mL/min/kg
solubility at 24 h, 200 µM [2]: 158 µM (≈ 71.5 µg/mL)
MRT [3]: 0.6 h
Vdu [4]: 11 L/kg
CL free [5]: 289 mL/min/kg
EC50 (Z-138): 27 nM
solubility at 24 h, 200 µM [6]: < 1 µM
EC50 [8]: 0.9 nM

Cc1cn([C@@H]2C[C@@H]3[C@H](Cc4ccc5cc(F)c(N)nc5c4)CC[C@]3(O)[C@H]2O)c2ncnc(N)c12
clearance [1]: 38 mL/min/kg
solubility at 24 h, 200 µM [2]: 146 µM (≈ 67.5 µg/mL)
MRT [3]: 1.1 h
Vdu [4]: 50 L/kg
CL free [5]: 788 mL/min/kg
EC50 (Z-138): 3.7 nM
solubility at 24 h, 200 µM [6]: 66 µM (≈ 30.5 µg/mL)
bioavailability [7]: 10%
EC50 [8]: 0.97 nM

Cc1ncnc2c1ccn2[C@@H]1O[C@@H]2[C@@H](Oc3ccc4cc(F)c(N)nc4c3)CC[C@]2(O)[C@H]1O
clearance [1]: 16 mL/min/kg
solubility at 24 h, 200 µM [2]: 152 µM (≈ 68.6 µg/mL)
MRT [3]: 1.5 h
Vdu [4]: 30 L/kg
CL free [5]: 345 mL/min/kg
EC50 (Z-138): 172 nM
solubility at 24 h, 200 µM [6]: 116 µM (≈ 52.4 µg/mL)
EC50 [8]: 38 nM

Nc1nc2cc(C[C@@H]3CC[C@@]4(O)[C@@H]3O[C@@H](n3ccc5c(N)ncnc53)[C@@H]4O)ccc2cc1F
clearance [1]: 18 mL/min/kg
solubility at 24 h, 200 µM [2]: 163 µM (≈ 73.4 µg/mL)
MRT [3]: 1.3 h
Vdu [4]: 111 L/kg
CL free [5]: 1029 mL/min/kg
EC50 (Z-138): 8.3 nM
solubility at 24 h, 200 µM [6]: 142 µM (≈ 64 µg/mL)
bioavailability [7]: 28%
EC50 [8]: 2.3 nM

Cc1ncnc2c1ccn2[C@@H]1O[C@@H]2[C@H](Cc3ccc4cc(F)c(N)nc4c3)CC[C@]2(O)[C@H]1O
clearance [1]: 32 mL/min/kg
solubility at 24 h, 200 µM [2]: 159 µM (≈ 71.5 µg/mL)
MRT [3]: 1 h
Vdu [4]: 20 L/kg
CL free [5]: 351 mL/min/kg
EC50 (Z-138): 23 nM
solubility at 24 h, 200 µM [6]: 118 µM (≈ 53 µg/mL)
bioavailability [7]: 51%
EC50 [8]: 14 nM

Cc1ncnc2c1ccn2[C@@H]1C[C@@H]2[C@H](Cc3ccc4cc(F)c(N)nc4c3)CC[C@]2(O)[C@H]1O
clearance [1]: 24 mL/min/kg
solubility at 24 h, 200 µM [2]: 157 µM (≈ 70.3 µg/mL)
MRT [3]: 1.3 h
Vdu [4]: 33 L/kg
CL free [5]: 374 mL/min/kg
EC50 (Z-138): 3.5 nM
solubility at 24 h, 200 µM [6]: 94 µM (≈ 42.1 µg/mL)
bioavailability [7]: 77%
EC50 [8]: 0.89 nM

Nc1nc2cc(O[C@H]3CC[C@@]4(O)[C@@H]3O[C@@H](n3ccc5cncnc53)[C@@H]4O)ccc2cc1Br
EC50 (Z-138): 20 nM
EC50 [8]: 32 nM

Cc1cc2ccc(C[C@@H]3CC[C@@]4(O)[C@@H]3O[C@@H](n3ccc5c(N)ncnc53)[C@@H]4O)cc2nc1N
clearance [1]: 106 mL/min/kg
solubility at 24 h, 200 µM [2]: 151 µM (≈ 67.4 µg/mL)
MRT [3]: 0.8 h
Vdu [4]: 24 L/kg
CL free [5]: 523 mL/min/kg
EC50 (Z-138): 0.77 nM
solubility at 24 h, 200 µM [6]: 137 µM (≈ 61.2 µg/mL)
EC50 [8]: 3.2 nM

Cc1ncnc2c1ccn2[C@@H]1C[C@@H]2[C@@H](Cc3ccc4cc(F)c(N)nc4c3)CC[C@]2(O)[C@H]1O
EC50 (Z-138): 63 nM
EC50 [8]: 11 nM
